Measured values: ChEMBL document CHEMBL4346679, “N, N', N″-trisubstituted guanidines: Synthesis, characterization and evaluation of their leishmanicidal activity” (Eur J Med Chem, 2019)
Activity calls are given as the source filed them. The rule behind the calls is not given here.

Tests used:
[1] = Cytotoxicity against mouse peritoneal macrophages assessed as decrease in cell viability after 24 hrs by MTT assay; assay type: cell-based, Peritoneal macrophage
Summary of the method: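 Peritoneal macrophages (1 × 10^5/well) in RPMI 1640 with 10% FBS, 25 mM HEPES and 2 mM L-glutamine were pre-incubated 4 h. They were then exposed to compounds for 24 h at 37 °C, 5% CO2. Viability was read by MTT; CC50 determined.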

[2] = Safety index, ratio of CC50 for mouse peritoneal macrophage to IC50 for promastigote stage of Leishmania amazonensis MPRO/BR/1972/M1841-LV-79; assay type: toxicity; conditions: read-out: Ratio CC50/IC50
[3] = test system: Leishmania amazonensis; assay: Antileishmanial activity against promastigote stage of Leishmania amazonensis MPRO/BR/1972/M1841-LV-79 assessed as parasite growth inhibition after 72 hrs by MTT assay; assay type: functional, organism-based; conditions: MPRO/BR/1972/M1841-LV-79, 72 h
Summary of the method: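 Promastigotes at 1 × 10^7/mL in LIT + 10% FBS were exposed 72 h at 28 °C to ten concentrations, 0.5–100 µM (final DMSO 0.1%). Viability was read by MTT, with formazan dissolved in SDS-HCl and absorbance at 570 nm. Run in triplicate; IC50 from nonlinear regression.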

[4] = Safety index, ratio of CC50 for mouse peritoneal macrophages to IC50 for Leishmania amazonensis MPRO/BR/1972/M1841-LV-79 amastigotes infected in mouse peritoneal macrophages; assay type: toxicity; conditions: read-out: Ratio CC50/IC50
[5] = test system: Leishmania amazonensis; assay: Antileishmanial activity against Leishmania amazonensis MPRO/BR/1972/M1841-LV-79 amastigotes infected in mouse peritoneal macrophages assessed as parasite growth inhibition after 24 hrs by Giemsa staining-based microscopic method; assay type: functional, organism-based; conditions: MPRO/BR/1972/M1841-LV-79, 24 h
Summary of the method: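 Peritoneal macrophages (3 × 10^5/well on coverslips, RPMI 1640 + 10% FBS) adhered 4 h at 37 °C, 5% CO2, then infected with stationary-phase promastigotes at 5:1 for 4 h. After washing, cells were cultured 18 h, then treated 24 h with compounds or reference drugs. Cells were methanol-fixed and Giemsa-stained. Infection index = % infected macrophages × mean amastigotes per infected cell. IC50 was fitted by regression.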

[6] = test system: Leishmania amazonensis; assay: Antileishmanial activity against Leishmania amazonensis MPRO/BR/1972/M1841-LV-79 amastigotes infected in mouse peritoneal macrophages assessed as reduction in number of intracellular amastigotes at 25 uM after 72 hrs by Giemsa staining-based microscopic method relative to control; assay type: functional; set-up: scale not given: the % may be the effect or the level left
Summary of the method: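 Infected peritoneal macrophages were treated with 25 µM of each compound, pentamidine or AmpB for 72 h. The infection index (% infected macrophages × amastigotes per infected macrophage) was compared with untreated infected cells. Data are given as mean ± SD.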

[7] = test system: Mus musculus; assay: Mutagenic index, ratio of test compound effect to hydroxyethylcellulose effect for Swiss albino mouse assessed as frequency of micronucleated reticulocytes per 2000 cells at 25 mg/kg administered via gavage; assay type: organism-based; conditions: in vivo, po
Summary of the method: (§1)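 Male Swiss albino mice (5 per group) received 25, 50 or 100 mg/kg by gavage. The negative control got 0.3 mL of 0.5% hydroxyethylcellulose; the positive control got cyclophosphamide 50 mg/kg ip. Micronucleated reticulocytes were counted per 2000 cells on acridine orange-stained slides. MI = treated MNRET ÷ negative-control MNRET.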

[8] = Mutagenicity in Swiss albino mouse assessed as frequency of micronucleated reticulocytes per 2000 cells at 50 mg/kg administered via gavage by acridine orange staining-based micronucleus test; assay type: toxicity, organism-based; conditions: in vivo, po
Summary of the method: (§2)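 Male Swiss albino mice (30 ± 4 g, 5 per group) were dosed by gavage at 25, 50 or 100 mg/kg. Controls: 0.5% hydroxyethylcellulose (negative) and ip cyclophosphamide 50 mg/kg (positive). Peripheral blood was placed on acridine orange (1 mg/mL) pre-stained slides heated at 70 °C. Fluorescence microscopy used 488 nm light; micronucleated cells were counted among 2000 reticulocytes per animal.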

[9] = Mutagenicity in Swiss albino mouse assessed as frequency of micronucleated reticulocytes per 2000 cells at 25 mg/kg administered via gavage by acridine orange staining-based micronucleus test; assay type: toxicity, organism-based; conditions: in vivo, po; summary of the method: as §2
[10] = Mutagenicity in Swiss albino mouse assessed as frequency of micronucleated reticulocytes per 2000 cells at 100 mg/kg administered via gavage by acridine orange staining-based micronucleus test; assay type: toxicity, organism-based; conditions: in vivo, po; summary of the method: as §2
[11] = test system: Mus musculus; assay: Mutagenic index, ratio of test compound effect to hydroxyethylcellulose effect for Swiss albino mouse assessed as frequency of micronucleated reticulocytes per 2000 cells at 50 mg/kg administered via gavage; assay type: organism-based; conditions: in vivo, po; summary of the method: as §1
[12] = test system: Mus musculus; assay: Mutagenic index, ratio of test compound effect to hydroxyethylcellulose effect for Swiss albino mouse assessed as frequency of micronucleated reticulocytes per 2000 cells at 100 mg/kg administered via gavage; assay type: organism-based; conditions: in vivo, po; summary of the method: as §1
[13] = test system: Leishmania amazonensis; assay: Antileishmanial activity against promastigote stage of Leishmania amazonensis MPRO/BR/1972/M1841-LV-79 infected in Balb/c mouse assessed as increase in plasma bilirubin level at 0.13 to 0.25 mg/kg, ip administered once daily for 15 days measured during compound dosing; assay type: functional, organism-based
[14] = Renal toxicity in Balb/c mouse infected with promastigote stage of Leishmania amazonensis MPRO/BR/1972/M1841-LV-79 assessed as change in plasma creatinine level at 0.13 to 0.25 mg/kg, ip administered once daily for 15 days measured post-last dose; assay type: organism-based; conditions: in vivo, 360 h
Summary of the method: (§3)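 Female BALB/c mice (4 weeks old, 5 per group) were infected in the left hind footpad with 1 × 10^7 parasites/mL of infective promastigotes. After six weeks they received daily ip doses for 15 days: 0.13 or 0.25 mg/kg/day (from DMSO stock in PBS, 0.1% DMSO), AmpB 2 mg/kg/day in sterile water, or PBS. Controls were untreated infected and uninfected mice. At end of treatment, plasma bilirubin, AST, ALT, ALP, urea and creatinine were measured with commercial kits.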

[15] = test system: Leishmania amazonensis; assay: Antileishmanial activity against promastigote stage of Leishmania amazonensis MPRO/BR/1972/M1841-LV-79 infected in Balb/c mouse assessed as decrease in plasma alkaline phosphatase level at 0.13 to 0.25 mg/kg, ip administered once daily for 15 days measured post-last dose; assay type: functional, organism-based; summary of the method: as §3
[16] = test system: Leishmania amazonensis; assay: Antileishmanial activity against promastigote stage of Leishmania amazonensis MPRO/BR/1972/M1841-LV-79 infected in Balb/c mouse assessed as reduction in parasitic load at 0.25 mg/kg, ip administered once daily for 15 days by limiting dilution method relative to control; assay type: functional; set-up: scale not given: the % may be the effect or the level left
Summary of the method: (§4)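 Footpad-infected female BALB/c mice (1 × 10^7 parasites/mL promastigotes; 5 per group) were treated from six weeks post-infection. Dosing was daily ip for 15 days: 0.13 or 0.25 mg/kg/day (PBS, 0.1% DMSO), AmpB 2 mg/kg/day, or PBS vehicle. Skin-lesion parasite burden was quantified after treatment by limiting dilution and compared with untreated infected mice. Data are mean ± SD.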

[17] = Renal toxicity in Balb/c mouse infected with promastigote stage of Leishmania amazonensis MPRO/BR/1972/M1841-LV-79 assessed as change in plasma urea level at 0.13 to 0.25 mg/kg, ip administered once daily for 15 days measured post-last dose; assay type: organism-based; conditions: in vivo, 360 h; summary of the method: as §3
[18] = test system: Leishmania amazonensis; assay: Antileishmanial activity against promastigote stage of Leishmania amazonensis MPRO/BR/1972/M1841-LV-79 infected in Balb/c mouse assessed as reduction in parasitic load at 0.13 mg/kg, ip administered once daily for 15 days by limiting dilution method relative to control; assay type: functional; set-up: scale not given: the % may be the effect or the level left; summary of the method: as §4
[19] = Toxicity in Balb/c mouse infected with promastigote stage of Leishmania amazonensis MPRO/BR/1972/M1841-LV-79 assessed as change in body weight at 0.13 to 0.25 mg/kg, ip administered once daily for 15 days measured during compound dosing; assay type: organism-based; conditions: in vivo, 360 h
[20] = test system: Leishmania amazonensis; assay: Antileishmanial activity against promastigote stage of Leishmania amazonensis MPRO/BR/1972/M1841-LV-79 infected in Balb/c mouse assessed as decrease in plasma aspartate aminotransferase level at 0.13 to 0.25 mg/kg, ip administered once daily for 15 days measured post-last dose; assay type: functional, organism-based; summary of the method: as §3
[21] = test system: Leishmania amazonensis; assay: Antileishmanial activity against promastigote stage of Leishmania amazonensis MPRO/BR/1972/M1841-LV-79 infected in Balb/c mouse assessed as reduction in volume of foot lesions at 0.13 to 0.25 mg/kg, ip administered once daily for 15 days measured every 5 days during compound dosing by caliper method; assay type: functional, organism-based
Summary of the method: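 Infected BALB/c mice (5 per group) were dosed daily ip for 15 days, starting six weeks after footpad inoculation: 0.13 or 0.25 mg/kg/day, AmpB 2 mg/kg/day, or PBS. Foot lesion thickness was measured with a dial caliper every 5 days.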

[22] = test system: Leishmania amazonensis; assay: Antileishmanial activity against promastigote stage of Leishmania amazonensis MPRO/BR/1972/M1841-LV-79 infected in Balb/c mouse assessed as decrease in plasma alanine aminotransferase level at 0.13 to 0.25 mg/kg, ip administered once daily for 15 days measured post-last dose; assay type: functional, organism-based; summary of the method: as §3

Row | SMILES | CC50 at 24 h [1] [µM] | selectivity ratio [2] | IC50 [3] [µM] | selectivity ratio [4] | IC50 [5] [µM] | Activity [6] [%] | further results
1 | O=C(/N=C(/NCc1ccccc1)Nc1ccccc1)c1ccccc1 | 35.9 | 1.6 | 22.6 |  |  |  | 
2 | O=C(/N=C(/NCc1ccccc1)Nc1ccc(C(F)(F)F)cc1)c1ccccc1 | 18.6 | 2.7 | 6.8 | 0.8 | 21.4 |  | 
3 | CC(C)(C)c1ccc(N/C(=N\C(=O)c2ccccc2)NCc2ccccc2)cc1 | 1120 | 43.2 | 25.9 | 65 | 17.2 |  | 
4 | N=C(N)c1ccc(OCCCCCOc2ccc(C(=N)N)cc2)cc1 [PENTAMIDINE] | 35.7 | 4.7 | 7.6 | 7 | 5.07 | 81 | 
5 | O=C(/N=C(/NCc1ccccc1)Nc1ccc(I)cc1)c1ccccc1 | 619 | 38.9 | 15.9 | 87.1 | 7.1 | 78 | Ratio [7]: 0.6; Activity [8]: 5; Activity [9]: 3; Activity [10]: 6; Ratio [11]: 1; Ratio [12]: 1.2
6 | O=C(/N=C(/NCc1ccccc1)Nc1ccc(Cl)cc1)c1ccccc1 | 827 | 42 | 19.7 | 20.1 | 41.2 | 19 | 
7 | O=C(/N=C(/NCc1ccccc1)Nc1ccc(Br)cc1)c1ccccc1 | 738 | 37.7 | 19.6 | 132 | 5.6 | 86 | Activity [13]: Active; Ratio [7]: 1.4; Activity [14]: Non-Toxic; Activity [15]: Active; Activity [16]: 60%; Activity [8]: 8; Activity [9]: 7; Activity [10]: 6; Activity [17]: Non-Toxic; Activity [18]: 46%; Ratio [11]: 1.6; Activity [19]: Non-Toxic; Activity [20]: inactive; Ratio [12]: 1.2; Activity [21]: Active; Activity [22]: Active
8 | COc1ccc(N/C(=N\C(=O)c2ccccc2)NCc2ccccc2)cc1 | 837 | 32.9 | 25.4 | 39.6 | 21.1 |  | 
9 | Cc1ccc(N/C(=N\C(=O)c2ccccc2)NCc2ccccc2)cc1 | 876 | 41.9 | 20.9 | 36.2 | 24.2 |  | 
10 | O=C(/N=C(/NCc1ccccc1)Nc1ccc([N+](=O)[O-])cc1)c1ccccc1 | 802 | 69.7 | 11.5 | 36.4 | 22.1 |  | 
11 | O=C(/N=C(/NCc1ccccc1)Nc1ccc(F)cc1)c1ccccc1 | 866 | 39.5 | 21.9 | 45.5 | 19 | 70 | 
